Assay results from ChEMBL document CHEMBL5705892, “MK-2206, an allosteric Akt inhibitor, enhances antitumor efficacy by standard chemotherapeutic agents or molecular targeted drugs in vitro and in vivo” (Mol Cancer Ther, 2010).
Active and inactive are the calls of the source. The calls are words filed in the database; no cut-off is given here.

Key:
NCI-H292 [1] = assay: Antiproliferative activity against human NCI-H292 cells assessed as reduction in cell proliferation measured after 72 hrs by celltiter-glo assay; type: functional, cell-based; details: NCI-H292, 72 h
In short: (§1)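 Cells in RPMI 1640 with 10% heat-inactivated FBS at 37°C and 5% CO₂ were seeded at 2 to 3 × 10³ per well. […] Growth was read as cellular ATP by CellTiter-Glo.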

NCI-H1299 = assay: Antiproliferative activity against human NCI-H1299 cells assessed as reduction in cell proliferation measured after 72 hrs by celltiter-glo assay; type: functional, cell-based; details: NCI-H1299, 72 h; in short: as §1
NCI-H358 [2] = assay: Synergistic antiproliferative activity against human NCI-H358 cells assessed as combination index at ED75 measured after 72 hrs in presence of erlotinib by celltiter-glo assay; type: functional
NCI-H460 [3] = assay: Synergistic antiproliferative activity against human NCI-H460 cells assessed as combination index at ED75 measured after 72 hrs in presence of erlotinib by celltiter-glo assay; type: functional
SK-OV-3 [4] = assay: Synergistic antiproliferative activity against human SK-OV-3 cells assessed as combination index at ED75 measured after 72 hrs in presence of lapatinib by celltiter-glo assay; type: functional
NCI-H358 [5] = assay: Synergistic antiproliferative activity against human NCI-H358 cells assessed as combination index at ED90 measured after 72 hrs in presence of erlotinib by celltiter-glo assay; type: functional
NCI-H292 [6] = assay: Induction of apoptosis in human NCI-H292 cells assessed as increase in caspase-3/7 activity up to 3 umol/L measured after 48 hrs by caspase-glo 3/7 assay; type: functional, cell-based; details: dose <= 3.0 µmol/L
In short: (§2)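 Caspase-3/7 activity was measured by Caspase-Glo 3/7 and expressed as fold over DMSO vehicle control. The experiment was done twice.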

NCI-H292 [7] = assay: Induction of apoptosis in human NCI-H292 cells assessed as increase in caspase-3/7 activity measured after 48 hrs in presence of erlotinib by caspase-glo 3/7 assay; type: functional, cell-based; details: dose <= 3.0 µmol/L; in short: as §2
[8] = In vivo inhibition of AKT phosphorylation at S473 residue in human NCI-H292 cells xenografted mouse at 120 mg/kg, po administered as single dose 2 hrs post-erlotinib treatment measured after 12 hrs by Western blot analysis relative to control; type: functional
HCC1954 = assay: Synergistic antiproliferative activity against lapatinib pretreated human HCC1954 cells assessed as combination index at ED50 measured after 72 hrs by celltiter-glo assay; type: functional
MDA-MB-468 [9] = assay: Synergistic antiproliferative activity against human MDA-MB-468 cells assessed as combination index at ED90 treated 24 hrs prior to lapatinib and measured after 72 hrs by celltiter-glo assay; type: functional; details: time 96 hrs
SK-OV-3 [10] = assay: Synergistic antiproliferative activity against human SK-OV-3 cells assessed as combination index at ED90 treated 24 hrs prior to lapatinib and measured after 72 hrs by celltiter-glo assay; type: functional; details: time 96 hrs
NCI-N87 = assay: Synergistic antiproliferative activity against human NCI-N87 cells assessed as combination index at ED90 treated 24 hrs prior to lapatinib and measured after 72 hrs by celltiter-glo assay; type: functional; details: time 96 hrs
SK-OV-3 [11] = assay: Synergistic antiproliferative activity against lapatinib pretreated human SK-OV-3 cells assessed as combination index at ED90 measured after 72 hrs by celltiter-glo assay; type: functional
SK-OV-3 [12] = assay: Synergistic antiproliferative activity against human SK-OV-3 cells assessed as combination index at ED90 measured after 96 hrs in presence of lapatinib by celltiter-glo assay; type: functional
[13] = biological target: RAC-alpha serine/threonine-protein kinase (Homo sapiens) (UniProt P31749); assay: Inhibition of AKT phosphorylation at S473 residue in human HCC70 cells at 1 umol/L measured after 3 to 24 hrs by Western blot analysis; type: cell-based; details: dose 1.0 µmol/L, time 3-24 hrs
Chain of RAC-alpha serine/threonine-protein kinase (Homo sapiens) (P31749 whole entry): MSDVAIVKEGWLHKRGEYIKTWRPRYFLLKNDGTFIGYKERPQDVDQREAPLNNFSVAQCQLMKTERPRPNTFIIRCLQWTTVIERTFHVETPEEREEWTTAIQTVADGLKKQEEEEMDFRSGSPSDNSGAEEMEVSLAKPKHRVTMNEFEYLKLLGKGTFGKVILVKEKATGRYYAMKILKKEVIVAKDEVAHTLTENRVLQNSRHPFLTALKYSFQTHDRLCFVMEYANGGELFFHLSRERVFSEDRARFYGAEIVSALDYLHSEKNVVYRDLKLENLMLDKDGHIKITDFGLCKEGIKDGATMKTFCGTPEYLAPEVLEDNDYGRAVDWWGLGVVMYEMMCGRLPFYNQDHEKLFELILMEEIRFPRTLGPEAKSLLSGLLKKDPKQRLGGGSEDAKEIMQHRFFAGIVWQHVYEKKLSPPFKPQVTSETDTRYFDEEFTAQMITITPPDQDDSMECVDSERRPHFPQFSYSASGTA
In short: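 HCC70 cells at ~70% confluence were exposed to 10 µmol/L lapatinib, 1 µmol/L MK-2206, or both, for 0, 3, 6, 12 or 24 h. Lysates were prepared in Triton X-100/Tris buffer (pH 7.5) with protease and phosphatase inhibitors. Immunoblots after SDS-PAGE and nitrocellulose transfer were probed for pAkt and pS6.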

MDA-MB-468 [14] = assay: Synergistic antiproliferative activity against human MDA-MB-468 cells assessed as combination index at ED50 measured after 72 hrs in presence of docetaxel by celltiter-glo assay; type: functional
In short: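 Cells grown in RPMI 1640 with 10% heat-inactivated FBS at 37°C, 5% CO₂. Seeded at 2 to 3 × 10³ per well; drugs added 24 h later. […] Viability read as cellular ATP by CellTiter-Glo. CI calculated by Chou–Talalay from median-effect plots at ED50, ED75 and ED90.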

PC-3 = assay: Antitumor activity against human PC-3 cells xenografted in CD1 nude mouse assessed as reduction in tumor volume at 120 mg/kg, po administered 3 times per week for 2 weeks and measured during compound dosing by caliper method; type: functional, organism-based
In short: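 Male CD1-nude mice received s.c. PC-3 cells and were treated from day 25 after implant, at 0.2 cm³, n = 5. Docetaxel (0.73% ethanol in saline) was given at 5 mg/kg i.v. on day 0. MK-2206 (30% Captisol) was given at 120 mg/kg po on days 1, 3, 5, 8, 10, 12. Caliper volume twice weekly.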

A2780 [15] = assay: Synergistic antiproliferative activity against human A2780 cells assessed as combination index at ED75 measured after 72 hrs in presence of camptothecin by celltiter-glo assay; type: functional
In short: (§3)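 Cells were seeded at 2–3 × 10³ per well in RPMI 1640 with 10% FBS. At 24 h, MK-2206 and the partner drug were added simultaneously at constant concentration ratios spanning each agent's IC₅₀, for 72 h. Growth was read as cellular ATP by CellTiter-Glo. CI was taken from median-effect plots of each agent alone and in combination (Chou–Talalay), at ED₅₀, ED₇₅ and ED₉₀.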

A2780 [16] = assay: Synergistic antiproliferative activity against human A2780 cells assessed as combination index at ED75 measured after 72 hrs in presence of gemcitabine by celltiter-glo assay; type: functional; in short: as §3
A2780 [17] = assay: Synergistic antiproliferative activity against human A2780 cells assessed as combination index at ED75 measured after 72 hrs in presence of 5-FU by celltiter-glo assay; type: functional; in short: as §3
A2780 [18] = assay: Synergistic antiproliferative activity against human A2780 cells assessed as combination index at ED90 measured after 72 hrs in presence of 5-FU by celltiter-glo assay; type: functional; in short: as §3
NCI-H460 [19] = assay: Synergistic antiproliferative activity against human NCI-H460 cells assessed as combination index at ED50 measured after 72 hrs in presence of carboplatin by celltiter-glo assay; type: functional
NCI-H460 [20] = assay: Synergistic antiproliferative activity against human NCI-H460 cells assessed as combination index at ED75 measured after 72 hrs in presence of doxorubicin by celltiter-glo assay; type: functional
A2780 [21] = assay: Cell cycle arrest in human A2780 cells assessed as increase in accumulation of cells at sub-G1 phase measured after 72 hrs in presence of doxorubicin by propidium iodide staining based flow cytometry; type: functional
A2780 [22] = assay: Cell cycle arrest in human A2780 cells assessed as increase in accumulation of cells at sub-G1 phase measured after 72 hrs in presence of gemcitabine by propidium iodide staining based flow cytometry; type: functional
UMC-11 = assay: Synergistic antiproliferative activity against human UMC-11 cells assessed as combination index at ED25 to ED90 measured after 72 hrs in presence of carboplatin by celltiter-glo assay; type: functional

Cl.NC1(c2ccc(-c3nc4ccn5c(=O)[nH]nc5c4cc3-c3ccccc3)cc2)CCC1
IC50 (NCI-H292 [1]): 5.2 µM | IC50 (NCI-H1299): 27 µM | CI75 (NCI-H358 [2]): 0.19 | CI75 (NCI-H460 [3]): 0.23 | CI75 (SK-OV-3 [4]): 0.13 | CI90 (NCI-H358 [5]): 0.08 | Activity (NCI-H292 [6]): inactive | Activity (NCI-H292 [7]): Dose-Dependent Effect | inhibition in vivo at 120 mg/kg [8]: 79.9% | CI50 (HCC1954): 0.18 | CI90 (MDA-MB-468 [9]): 0.18 | CI90 (SK-OV-3 [10]): 0.18 | CI90 (NCI-N87): 0.18 | CI90 (SK-OV-3 [11]): 0.18 | CI90 (SK-OV-3 [12]): 0.18 | inhibition [13]: Active | CI50 (MDA-MB-468 [14]): 0.9 | Activity (PC-3): Active | CI75 (A2780 [15]): 0.4 | CI75 (A2780 [16]): 0.43 | CI75 (A2780 [17]): 0.54 | CI90 (A2780 [18]): 0.53 | CI50 (NCI-H460 [19]): 0.35 | CI75 (NCI-H460 [20]): 0.18 | Activity (A2780 [21]): Dose-Dependent Effect | Activity (A2780 [22]): Dose-Dependent Effect | CI (UMC-11): 1.36
